Compound activity from PubChem.
APP 5'UTR act: activates APP 5'UTR luciferase reporter | SH-SY5Y APP 5'UTR luciferase reporter, luminescence; zero percent = DMSO vehicle wells | activation, % at 2 µM | actives 1% (n = 190,000);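 active = activation above a set limit, based on mean plus 3 SD of controls, cut at about 140% in these data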
FLuc inhib CS: inhibits firefly luciferase, flagging false hits in luciferase inhibition screens | P08659 | ATPLite firefly luciferase biochemical luminescence, 10 min | inhibition, % at 10 µM | actives 1.5% (n = 200,000) | AID 1006;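 active = inhibition above about 50% when tested at 10 µM, limit read from the data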
Target sequence (P08659 whole entry, looked up): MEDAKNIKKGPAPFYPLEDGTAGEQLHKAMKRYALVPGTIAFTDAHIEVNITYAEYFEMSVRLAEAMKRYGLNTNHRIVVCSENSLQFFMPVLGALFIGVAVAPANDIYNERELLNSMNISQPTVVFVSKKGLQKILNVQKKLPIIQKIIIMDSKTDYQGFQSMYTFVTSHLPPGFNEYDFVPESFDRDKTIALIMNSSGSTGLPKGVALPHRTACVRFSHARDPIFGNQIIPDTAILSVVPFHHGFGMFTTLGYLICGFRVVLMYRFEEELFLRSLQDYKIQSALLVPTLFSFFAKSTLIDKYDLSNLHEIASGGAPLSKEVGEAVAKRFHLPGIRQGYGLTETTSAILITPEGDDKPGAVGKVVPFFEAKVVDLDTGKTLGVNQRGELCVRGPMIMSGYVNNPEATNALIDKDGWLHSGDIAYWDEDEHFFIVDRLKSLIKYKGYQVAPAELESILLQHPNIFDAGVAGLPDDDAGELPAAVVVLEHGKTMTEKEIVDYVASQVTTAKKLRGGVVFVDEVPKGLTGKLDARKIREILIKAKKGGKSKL
FLuc act counter: firefly luciferase counter-screen for stimulation assays. activation factor at 10 µM. 200,000 tested, under 10 active. ATPlite luciferase biochemical, luminescence, 10 min; 0 = ATP-free wells, 1 = DMSO control. P08659;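 active = luciferase activation factor, scaled between plate controls, of at least 2 with compound at 10 µM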
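Material: luciferase plus luciferin reagent, cell-free. Medium: PBS buffer for ATP. Also added: ATP substrate, dispensed from a 10.24 µM working solution in PBS. Doses: test compounds dosed from 2 mM stocks in 100% DMSO. Incubation: 10 min post-reagent at room temperature. Technique: light output (luminescence). Read-out basis: luminescence gain marking luciferase activators.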
NF-kB expr up: raises NF-kB expression in human neuronal cells; fold change at 12.5 µM; NF-kB reporter expression; active compounds read high; actives 1.6% (n = 190,000); in the data active = fold change above about 3.3
STAT1 activator: STAT1 signaling activation; NIH 3T3 STAT1-luciferase reporter, IFN-gamma, luminescence; 100% = IFN-gamma alone, no compound; activation (% of control), % at 5.5 µM; actives 2.6% (n = 200,000);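 active = activation above the screen-wide mean activation plus 3 SD, cut at about 130% in these data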;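 note: raw ratio to IFN-gamma control signal so 100% means no change and 0% no light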
Numbers without * were called inactive. Compounds with a hit are over-represented: about 4.1% of the library has one in this group of screens.

For CCOc1ccc(-c2nc(CSCC(=O)NCc3ccco3)c(C)o2)cc1 the results were APP 5'UTR act -48, FLuc inhib CS 14, FLuc act counter 0.9, NF-kB expr up 0.19 and STAT1 activator 17.
`CCCCOc1ccc2c(c1)/C(=C(\C(Cl)=C(Cl)Cl)[N+](=O)[O-])N2` gave APP 5'UTR act -15, FLuc inhib CS -6, FLuc act counter 1.1, NF-kB expr up 1.1 and STAT1 activator 91.
For O=C(Cn1c(=O)n(CCCC(=O)NC2CCCC2)c(=O)c2ccccc21)NCCC1=CCCCC1 the results were APP 5'UTR act 26, FLuc inhib CS -6, FLuc act counter 1.1, NF-kB expr up 0.93 and STAT1 activator 107.
For COc1ccc(/C=N/NC(=O)c2nc(-c3ccccc3)cc(-c3ccccc3)n2)cc1O the results were APP 5'UTR act 11, FLuc inhib CS 14, FLuc act counter 0.9, NF-kB expr up 0.6 and STAT1 activator 131*.
Screening O=C(CSc1nnc(CNc2ccc(Cl)cc2)o1)Nc1nc2c(s1)CCCC2 returned APP 5'UTR act 36, FLuc inhib CS -2, FLuc act counter 1, NF-kB expr up 0.98 and STAT1 activator 98.
For CCC(=O)Nc1ccc(-c2nc3ccccc3c(=O)o2)cc1 the results were APP 5'UTR act -15, FLuc inhib CS 74*, FLuc act counter 0.3 and STAT1 activator 63.
`C(=C\c1ccc2ccccc2n1)/c1ccccc1` gave APP 5'UTR act 176*.
Screening Cc1cccn2cc(-c3cccc(NC(=O)c4cccs4)c3)nc12 returned APP 5'UTR act 31, FLuc inhib CS 31, FLuc act counter 0.7, NF-kB expr up 1.1 and STAT1 activator 131*.
`O=C(NCCCN1CCOCC1)c1cc(-c2ccccc2)on1` gave APP 5'UTR act 19, FLuc inhib CS -3, FLuc act counter 1, NF-kB expr up 5.5* and STAT1 activator 118.
CCc1ccc(OCC(=O)N/N=C(\C)c2ccc(-n3ccnc3)cc2)cc1 was read as APP 5'UTR act 9, FLuc inhib CS 72*, FLuc act counter 0.3, NF-kB expr up 1.1 and STAT1 activator 104.
For CCOC(=O)/C(C#N)=C/C1=C(N2CCCC2)CC(C)(CC)OC1 (stereo not drawn) the results were APP 5'UTR act -9, FLuc inhib CS -9, FLuc act counter 1.1, NF-kB expr up 1.1 and STAT1 activator 99.
COCCCN=C1NN=C(c2cc(C)n(Cc3ccco3)c2C)CS1 was read as APP 5'UTR act -94, FLuc inhib CS 70*, FLuc act counter 0.3, NF-kB expr up 1.8 and STAT1 activator 123.
Screening O=c1ncn(-c2ccc(F)cc2)c2ncccc12 returned APP 5'UTR act 1, FLuc inhib CS -8, FLuc act counter 1.1, NF-kB expr up 1.1 and STAT1 activator 95.
`O=C1/C(=C\Nc2ccc(OC(F)(F)F)cc2)CCN1c1ncccn1` gave FLuc inhib CS -3, FLuc act counter 1, NF-kB expr up 3.2 and STAT1 activator 131*.
Screening CCC(=O)Nc1ccc2oc(-c3cccc(C)c3)nc2c1 returned APP 5'UTR act 190*, FLuc inhib CS 71*, FLuc act counter 0.3, NF-kB expr up 3.5* and STAT1 activator 103.
Screening Nc1nonc1N/N=C/c1c(O)ccc2ccccc12 returned APP 5'UTR act -3, FLuc inhib CS -3, FLuc act counter 1, NF-kB expr up 3.3 and STAT1 activator 75.
Screening Oc1c(C=Nc2cccnc2)sc2ccccc12 returned APP 5'UTR act 17, FLuc inhib CS 70*, FLuc act counter 0.3, NF-kB expr up 0.96 and STAT1 activator 97.
COc1ccc(C2=NN3C(C2)c2ccccc2OC32C(=O)N(C)c3ccccc32)cc1 (stereo not drawn) was read as APP 5'UTR act 187*, FLuc inhib CS -1, FLuc act counter 1, NF-kB expr up 6* and STAT1 activator 82.
Screening Cc1cccc(NC(=S)NNC(=O)c2csc(C)c2)c1 returned APP 5'UTR act 61, FLuc inhib CS 57*, FLuc act counter 0.4, NF-kB expr up 2.6 and STAT1 activator 98.
`c1ccc(-n2nnnc2SCc2cn3ccccc3n2)cc1` gave APP 5'UTR act 0, FLuc inhib CS 6, FLuc act counter 0.9, NF-kB expr up 1.4 and STAT1 activator 92.
Screening Cc1ccn2cc(C(=O)Nc3ccccc3N3CCOCC3)nc2c1 returned APP 5'UTR act -15, FLuc inhib CS 18, FLuc act counter 0.8, NF-kB expr up 0.82 and STAT1 activator 112.
COc1ccc(C2CC(c3ccccc3)=NN2c2ccc(N)cc2)cc1 (stereo not drawn) was read as APP 5'UTR act 7, FLuc inhib CS -1, FLuc act counter 1, NF-kB expr up 1.4 and STAT1 activator 141*.
Screening COc1ccc(C(=O)Nc2ccc(O)cc2C(=O)O)cc1 returned APP 5'UTR act -19, FLuc inhib CS 63*, FLuc act counter 0.4, NF-kB expr up 1 and STAT1 activator 79.
Screening Cc1cccc(N=C2NN=C(c3c(C)[nH]c4ccccc34)CS2)c1 returned APP 5'UTR act 22, FLuc inhib CS -7, FLuc act counter 1.1, NF-kB expr up 1.2 and STAT1 activator 94.
Screening O=C(OCC(F)(F)F)c1cccc(COc2ccc3ccccc3c2)c1 returned APP 5'UTR act -44, FLuc inhib CS 3, FLuc act counter 1, NF-kB expr up 8.1* and STAT1 activator 19.
For O=C1c2ccccc2-c2nnc(-c3ccc(F)cc3)cc21 the results were APP 5'UTR act 144*, FLuc inhib CS 79*, FLuc act counter 0.2, NF-kB expr up 4.5* and STAT1 activator 115.
`Cc1ccc(Cc2nc(-c3cccnc3)no2)cc1` gave APP 5'UTR act -13, FLuc inhib CS -3, FLuc act counter 1, NF-kB expr up 1.4 and STAT1 activator 103.
Screening CC(/C=N/NC(=O)c1ccncc1)=C\c1ccccc1 returned APP 5'UTR act 10, FLuc inhib CS 61*, FLuc act counter 0.4, NF-kB expr up 1.4 and STAT1 activator 104.
For CC(=O)Cc1nsc(NC(=O)c2ccc(-c3cccc(Cl)c3)o2)n1 the results were APP 5'UTR act 1, FLuc inhib CS 21, FLuc act counter 0.8, NF-kB expr up 1.1 and STAT1 activator 105.
CCOC(=O)c1sc(NC(=O)c2cc3c(s2)CCC(C)C3)nc1C (stereo not drawn) was read as APP 5'UTR act 16, FLuc inhib CS 0, FLuc act counter 1, NF-kB expr up 1.7 and STAT1 activator 98.
`CCC(=O)N(Cc1ccco1)c1nc(-c2ccc(OC)cc2)cs1` gave FLuc inhib CS -6, FLuc act counter 1.1, NF-kB expr up 1.2 and STAT1 activator 102.
`O=C(COc1ccccc1)Nc1ccc(Cl)cc1Cl` gave APP 5'UTR act 114, FLuc inhib CS 50*, FLuc act counter 0.5, NF-kB expr up 3.5* and STAT1 activator 134*.
